Molecules are shown by their SMILES. pEC50: −log10 of the molar value.

Our source for the EC50, selectivity ratio and MCC values is ChEMBL document CHEMBL4265975, “Synthesis, biological evaluation and molecular modeling of a novel series of fused 1,2,3-triazoles as potential anti-coronavirus agents” (Bioorg Med Chem Lett, 2018).

Series [1] concerns Human alphaherpesvirus 1. Description: Antiviral activity against acyclovir-resistant TK-defecient Herpes simplex virus 1 KOS infected in human HEL cells assessed as inhibition of virus-induced cytopathic effect after 3 days by microscopic method. The series is classed as functional, organism-based. The conditions noted are these: Human alphaherpesvirus 1, KOS, 72 h. A general note: Damage to the host cells serves as the signal in cytopathic effect assays.

The nature of series [2]: Selectivity index, ratio of MCC for HEL cells to EC50 for Vaccinia virus infected in HEL cells. The conditions noted are these: human, read-out: Selectivity Index. The series is classed as toxicity, cell-based. An outline of the steps:
(§1)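 SI is MCC divided by EC50. […] MCC was measured in parallel on HEL cells seeded at 5 x 10^3 cells/well, as the lowest concentration causing microscopically visible alteration of cell morphology. The top concentration tested was 100 µM.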

Series [3] concerns Human alphaherpesvirus 1. Description: Antiviral activity against Herpes simplex virus 1 KOS infected in human HEL cells assessed as inhibition of virus-induced cytopathic effect after 3 days by microscopic method. The conditions noted are these: Human alphaherpesvirus 1, KOS, 72 h. The series is classed as functional, organism-based.
Series [4] is described as follows: Selectivity index, ratio of MCC for HEL cells to EC50 for acyclovir-resistant TK-defecient Herpes simplex virus 1 KOS infected in HEL cells. The series is classed as toxicity, cell-based. Particulars: human, read-out: Selectivity Index. An outline of the steps: as §1
Series [5] is described as follows: Selectivity index, ratio of MCC for HEL cells to EC50 for Herpes simplex virus 1 KOS infected in HEL cells. The series is classed as toxicity, cell-based. The conditions noted are these: human, read-out: Selectivity Index. An outline of the steps: as §1
Series [6] in a line: Selectivity index, ratio of MCC for HEL cells to EC50 for Human coronavirus 229E infected in HEL cells. Format: toxicity, cell-based. The conditions noted are these: read-out: Selectivity Index. An outline of the steps: as §1
In a further series the test system is Human adenovirus 2. Description: Antiviral activity against Human adenovirus 2 infected in human HEL cells assessed as inhibition of virus-induced cytopathic effect after 3 days by microscopic method. Format: functional, organism-based. The conditions noted are these: Human mastadenovirus C, 72 h. An outline of the steps: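 HEL cells were infected with adenovirus 2 for 2 h. Residual virus was then removed and the cells were incubated with medium containing graded compound concentrations for 3 days at 37°C. Virus-induced cytopathogenicity was scored microscopically.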

Series [7] is described as follows: Cytotoxicity against HEL cells assessed as alteration in cell morphology after 3 days by microscopic method. The series is classed as cell-based. The conditions noted are these: human. An outline of the steps:
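HEL cells were seeded at 5 x 10^3 cells/well and exposed to graded compound concentrations, up to 100 μM, in parallel with the antiviral assay. Cell morphology was examined by light microscopy. MCC is the minimum concentration causing a microscopically detectable alteration of normal cell morphology.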

Another series concerns Human alphaherpesvirus 2. As to the kind of experiment: Antiviral activity against Human herpesvirus 2 strain G infected in human HEL cells assessed as inhibition of virus-induced cytopathic effect after 3 days by microscopic method. Format: functional, organism-based. The conditions noted are these: Human alphaherpesvirus 2, strain G, 72 h.
Series [8] is described as follows: Selectivity index, ratio of MCC for HEL cells to EC50 for Herpes simplex virus 2 strain G infected in HEL cells. Format: toxicity, cell-based. Particulars: human, read-out: Selectivity Index. An outline of the steps: as §1
In a further series the test system is Vaccinia virus. As to the kind of experiment: Antiviral activity against Vaccinia virus infected in human HEL cells assessed as inhibition of virus-induced cytopathic effect after 3 days by microscopic method. The series is classed as functional, organism-based. Particulars: Orthopoxvirus vaccinia, 72 h.
The next series relates to Human coronavirus 229E. As to the kind of experiment: Antiviral activity against Human coronavirus 229E infected in HEL cells assessed as reduction in virus-induced pathogenicity after 3 days by microscopic method. The series is classed as functional, organism-based. Particulars: 72 h.
Series [9] is described as follows: Selectivity index, ratio of MCC for HEL cells to EC50 for Human adenovirus 2 infected in HEL cells. The series is classed as toxicity, cell-based. The conditions noted are these: read-out: Selectivity Index. An outline of the steps:
as §1

Consider `CCOC(=O)C1(Cc2ccccc2)CN(c2ccccc2)Cc2nnn(CCCCCO)c21` (centres undefined), for which the negative-log EC50 (pEC50) with Human alphaherpesvirus 1 [1], in the series on Human alphaherpesvirus 1 [3], with Human adenovirus 2, in the series with Human alphaherpesvirus 2, in the series with Vaccinia virus and in the series on Human coronavirus 229E was less than 4.00 in each case. For the same compound, the selectivity ratio in series [2], in series [4], in series [5], in series [6], in series [8] and in series [9] was more than 8 in each case. Besides, the MCC at 72 h in series [7] is more than 100 µM.
Regarding `CCOC(=O)C1(Cc2ccc(F)cc2)CN(c2ccccc2)Cc2nnn(Cc3cccc(F)c3)c21` (centres undefined), the negative-log EC50 (pEC50) with Human alphaherpesvirus 1 [1], in the series with Human alphaherpesvirus 1 [3], with Human adenovirus 2, in the series with Human alphaherpesvirus 2, in the series with Vaccinia virus and in the series with Human coronavirus 229E was less than 4.00 in each case. Also, the selectivity ratio in series [2], in [4], in series [5], in [6], in series [8] and in [9] was more than 8 each time. Further, the MCC at 72 h in series [7] was more than 100 µM.
As for `CCOC(=O)C1(Cc2ccc(F)cc2)CN(c2ccccc2)Cc2nnn(Cc3ccc(Cl)c(Cl)c3)c21` (centres undefined), the negative logarithm of the EC50 (pEC50) in the series on Human alphaherpesvirus 1 [1] was less than 4.00; in the series on Human alphaherpesvirus 1 [3], less than 4.00; in the series on Human adenovirus 2 it was less than 4.00; in the series on Human alphaherpesvirus 2, less than 4.00; in the series with Vaccinia virus it was less than 4.00; with Human coronavirus 229E it was 5.02. The selectivity ratio in series [2], in [4], in [5], in series [6], in [8] and in series [9] was more than 8 in each case. For the same compound, the MCC at 72 h in series [7] is more than 100 µM.
With `CCOC(=O)C1(Cc2ccccc2)CN(c2ccccc2)Cc2nnn(CCc3ccc(OC)cc3)c21` (centres undefined), the pEC50 with Human alphaherpesvirus 1 [1], in the series with Human alphaherpesvirus 1 [3], in the series with Human adenovirus 2, in the series with Human alphaherpesvirus 2, with Vaccinia virus and in the series on Human coronavirus 229E was less than 4.00 in each case. Moreover, the selectivity ratio in [2], in series [4], in [5], in series [6], in [8] and in series [9] was more than 8 in each case. The MCC at 72 h in series [7] is not below 20 µM.
Consider `COc1ccccc1CCn1nnc2c1CCN(c1ccccc1)C2`, for which the negative-log EC50 (pEC50) in the series with Human alphaherpesvirus 1 [1], with Human alphaherpesvirus 1 [3], with Human adenovirus 2, in the series on Human alphaherpesvirus 2, in the series on Vaccinia virus and with Human coronavirus 229E was less than 4.00 throughout. Further, the selectivity ratio in series [2], in series [4], in [5], in [6], in series [8] and in series [9] was more than 8 in each case. For the same compound, in series [7], the MCC at 72 h was not below 100 µM.
As for `CCOC(=O)C1(Cc2ccccc2)CN(c2ccccc2)Cc2nnn(CCc3cc4ccccc4[nH]3)c21` (centres undefined), the pEC50 in the series on Human alphaherpesvirus 1 [1] was less than 4.00; in the series on Human alphaherpesvirus 1 [3], less than 4.00; with Human adenovirus 2 it was less than 4.00; in the series with Human alphaherpesvirus 2, less than 4.00; with Vaccinia virus, less than 4.00; with Human coronavirus 229E it was 5.02. For the same compound, the selectivity ratio in [2], in [4], in [5], in series [6], in series [8] and in series [9] was more than 8 throughout. Besides, in series [7], the MCC at 72 h was more than 100 µM.
`COc1ccc(CCn2nnc3c2CCN(c2ccccc2)C3)cc1`: the pEC50 with Human alphaherpesvirus 1 [1], with Human alphaherpesvirus 1 [3], in the series on Human adenovirus 2, in the series on Human alphaherpesvirus 2, in the series with Vaccinia virus and with Human coronavirus 229E was less than 4.00 each time. For the same compound, the selectivity ratio in series [2], in series [4], in [5], in series [6], in series [8] and in series [9] was more than 8 in each case. For the same compound, the MCC at 72 h in series [7] was more than 100 µM.
For the compound `CCCCCCCCn1nnc2c1C(Cc1ccccc1)(C(=O)OCC)CN(c1ccccc1)C2` (centres undefined), the pEC50 in the series on Human alphaherpesvirus 1 [1], with Human alphaherpesvirus 1 [3], in the series with Human adenovirus 2, with Human alphaherpesvirus 2, in the series with Vaccinia virus and in the series on Human coronavirus 229E was less than 4.00 throughout. For the same compound, the selectivity ratio in series [2], in series [4], in series [5], in [6], in [8] and in series [9] was more than 8 each time. Also, the MCC at 72 h in series [7] was not below 20 µM.
Take `CCOC(=O)C1(Cc2ccccc2)CN(c2ccccc2)Cc2nnn(CCc3ccccc3OC)c21` (centres undefined): the negative logarithm of the EC50 (pEC50) with Human alphaherpesvirus 1 [1], in the series on Human alphaherpesvirus 1 [3], in the series with Human adenovirus 2, in the series with Human alphaherpesvirus 2, in the series on Vaccinia virus and in the series on Human coronavirus 229E was less than 4.00 each time. Moreover, the selectivity ratio in series [2], in series [4], in series [5], in [6], in series [8] and in [9] was more than 8 each time. Further, the MCC at 72 h in [7] was not below 100 µM.
On to `c1ccc(N2CCc3c(nnn3CC3CC3)C2)cc1`, for which the negative logarithm of the EC50 (pEC50) with Human alphaherpesvirus 1 [1], with Human alphaherpesvirus 1 [3], in the series with Human adenovirus 2, in the series with Human alphaherpesvirus 2, with Vaccinia virus and in the series with Human coronavirus 229E was less than 4.00 in each case. The selectivity ratio in [2], in series [4], in [5], in series [6], in [8] and in series [9] was more than 8 throughout. Also, the MCC at 72 h in series [7] was more than 100 µM.
`Nc1nc2c(ncn2COCCO)c(=O)[nH]1` [ACYCLOVIR]: in [7], the MCC at 72 h is more than 250 µM. Further, the negative logarithm of the EC50 (pEC50) in the series on Vaccinia virus is less than 3.60.
For `O=c1[nH]c(=O)n([C@H]2C[C@H](O)[C@@H](CO)O2)cc1/C=C/Br` [BRIVUDINE] the same measures were more than 250 µM and 5.42.
As to `Nc1ccn(C[C@@H](CO)OCP(=O)(O)O)c(=O)n1` [CIDOFOVIR], the pEC50 is 5.55 in the series with Human alphaherpesvirus 1 [1]; 5.35 in the series on Human alphaherpesvirus 1 [3]; 4.66 in the series with Human adenovirus 2; 5.47 in the series on Human alphaherpesvirus 2; 4.07 in the series on Vaccinia virus. In series [7], the MCC at 72 h was more than 250 µM.
As to `Nc1nc2c(ncn2COC(CO)CO)c(=O)[nH]1` [GANCICLOVIR], the MCC at 72 h in [7] is more than 100 µM. In addition, the pEC50 with Vaccinia virus was less than 4.00.
On to `Nc1ccn([C@H]2CC[C@@H](CO)O2)c(=O)n1` [ZALCITABINE], for which the pEC50 in the series on Human adenovirus 2 was 4.30. Besides, the MCC at 72 h in series [7] is more than 250 µM.

Usually pEC50 stands for the negative decadic logarithm of the EC50, by convention in mol/L.
